Reference: PubChem BioAssay AID602401 (Sanford-Burnham Center for Chemical Genomics, 2012)
Active and inactive are the calls of the source.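 How the source made its calls: active means IC50 below 100 µM in the TR-FRET assay, unless also active in the caspase-3 counter assay; inactive means the rest, including compounds also active in caspase-3.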

biological target: Caspase-3 (Homo sapiens) (UniProt P42574); test: recombinant caspase-3 enzyme inhibitors – biochemical, Caspase-Glo luminescence, set 4, counter-screen for UBC13 polyubiquitin inhibitor project, SAR follow-up (AID 602401); conditions: recombinant caspase-3, Caspase-Glo luminescence, 60 min
Procedure, shortened: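 Assay system – Caspase-3 enzyme in a luminescent counterscreen · Input – Caspase-3 2X solution, 0.046 nM · Buffer or medium – Hepes pH 7.8 with DTT, EDTA, Tween, BSA · Reagent – Caspase-Glo substrate, 0.75X as 2X solution · Times – 60 min reaction, room temperature · Detection – luminescence from Caspase-Glo substrate cleavage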

Caspase-3 (Homo sapiens), sequence (P42574 whole entry, looked up): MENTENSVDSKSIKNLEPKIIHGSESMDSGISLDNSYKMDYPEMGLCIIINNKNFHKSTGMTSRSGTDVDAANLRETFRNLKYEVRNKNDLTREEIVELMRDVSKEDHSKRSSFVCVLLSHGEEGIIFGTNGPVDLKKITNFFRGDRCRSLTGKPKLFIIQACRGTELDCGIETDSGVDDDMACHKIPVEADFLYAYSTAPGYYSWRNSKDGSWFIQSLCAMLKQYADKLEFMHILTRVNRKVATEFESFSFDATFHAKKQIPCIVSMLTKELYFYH

SMILES | IC50
Cc1ccc(NC(=O)C2CCN(c3ncnc4c3nc3n4CCCCC3)CC2)cc1C | > 100 µM (inactive)
O=C(NCC1CCN(Cc2ccc(F)cc2)CC1)C1CCCN(c2ncnc3c2nc2n3CCCCC2)C1 (stereo unspecified) | > 100 µM (inactive)
O=C(NCC1CCN(Cc2ccc(Cl)cc2)CC1)C1CCCN(c2ncnc3c2nc2n3CCCC2)C1 (stereo unspecified) | > 100 µM (inactive)
Cc1ccc(NC(=O)C2CCN(c3ncnc4c3nc3n4CCCCC3)CC2)c(Cl)c1 | > 100 µM (inactive)
O=C(C1CCN(c2ncnc3c2nc2n3CCCCC2)CC1)N1CCOCC1 | > 100 µM (inactive)
Cc1ccc(NC(=O)C2CCN(c3ncnc4c3nc3n4CCCCC3)CC2)cc1F | > 100 µM (inactive)
O=C(NCc1ccc(Cl)c(Cl)c1)C1CCN(c2ncnc3c2nc2n3CCCCC2)CC1 | > 100 µM (inactive)
COc1ccccc1N1CCN(CCCNC(=O)C2CCCN(c3ncnc4c3nc3n4CCCCC3)C2)CC1 (stereo unspecified) | > 100 µM (inactive)
Cc1ccc(NC(=O)C2CCCN(c3ncnc4c3nc3n4CCCC3)C2)cc1C (stereo unspecified) | > 100 µM (inactive)
O=C(C1CCN(c2ncnc3c2nc2n3CCCCC2)CC1)N1CCC(Cc2ccccc2)CC1 | > 100 µM (inactive)
CC1CCCC(C)N1CCCNC(=O)C1CCCN(c2ncnc3c2nc2n3CCCCC2)C1 (stereo unspecified) | > 100 µM (inactive)
COc1cc(Cl)c(C)cc1NC(=O)C1CCN(c2ncnc3c2nc2n3CCCCC2)CC1 | > 100 µM (inactive)
O=C(NCc1cccc(Cl)c1)C1CCN(c2ncnc3c2nc2n3CCCCC2)CC1 | > 100 µM (inactive)
COc1cc(OC)c(NC(=O)C2CCN(c3ncnc4c3nc3n4CCCCC3)CC2)cc1Cl | > 100 µM (inactive)
O=C(NCC1CCN(Cc2cccc(Cl)c2)CC1)[C@@H]1CCCN(c2ncnc3c2nc2n3CCCCC2)C1 | > 100 µM (inactive)
O=C(NCc1cccc(Cl)c1)C1CCN(c2ncnc3c2nc2n3CCCC2)CC1 | 63.4 µM
O=C(Nc1cccc(Cl)c1)C1CCN(c2ncnc3c2nc2n3CCCCC2)CC1 | > 100 µM (inactive)
O=C(c1ccco1)N1CCN(C(=O)C2CCN(c3ncnc4c3nc3n4CCCCC3)CC2)CC1 | > 100 µM (inactive)
O=C(NCCCN1CCCCC1)C1CCN(c2ncnc3c2nc2n3CCCCC2)CC1 | > 100 µM (inactive)
Cc1ccc(NC(=O)C2CCCN(c3ncnc4c3nc3n4CCCC3)C2)cc1F (stereo unspecified) | > 100 µM (inactive)
Cc1ccc(C)c(CN2CCC(CNC(=O)C3CCCN(c4ncnc5c4nc4n5CCCCC4)C3)CC2)c1 (stereo unspecified) | > 100 µM (inactive)
Cc1cc(C)cc(NC(=O)C2CCCN(c3ncnc4c3nc3n4CCCCC3)C2)c1 (stereo unspecified) | > 100 µM (inactive)
O=C(NCC1CCN(Cc2cccc(Cl)c2)CC1)[C@@H]1CCCN(c2ncnc3c2nc2n3CCCC2)C1 | > 100 µM (inactive)
Cc1ccc(NC(=O)C2CCCN(c3ncnc4c3nc3n4CCCC3)C2)cc1Br (stereo unspecified) | > 100 µM (inactive)
Cc1ccc(NC(=O)C2CCN(c3ncnc4c3nc3n4CCCC3)CC2)cc1C | > 100 µM (inactive)
Cc1cccc(NC(=O)C2CCN(c3ncnc4c3nc3n4CCCCC3)CC2)c1C | > 100 µM (inactive)

SMILES | IC50
CN(CCNC(=O)C1CCN(c2ncnc3c2nc2n3CCCCC2)CC1)Cc1ccccc1 | > 100 µM (inactive)
O=C(NCc1cccc(Cl)c1)C1CCCN(c2ncnc3c2nc2n3CCCCC2)C1 (stereo unspecified) | > 100 µM (inactive)
O=C(Nc1ccc(F)c(Cl)c1)C1CCN(c2ncnc3c2nc2n3CCCCC2)CC1 | > 100 µM (inactive)
O=C(NCC1CCN(Cc2ccccc2Cl)CC1)C1CCCN(c2ncnc3c2nc2n3CCCC2)C1 (stereo unspecified) | > 100 µM (inactive)
O=C(NCC1CCN(Cc2cccc(Cl)c2)CC1)C1CCCN(c2ncnc3c2nc2n3CCCC2)C1 (stereo unspecified) | > 100 µM (inactive)
O=C(NCCCN1CCN(c2ccc(F)cc2)CC1)C1CCCN(c2ncnc3c2nc2n3CCCCC2)C1 (stereo unspecified) | > 100 µM (inactive)
O=C(C1CCN(c2ncnc3c2nc2n3CCCCC2)CC1)N1CCN(Cc2ccccc2)CC1 | > 100 µM (inactive)
CC1CC(C)CN(C(=O)C2CCN(c3ncnc4c3nc3n4CCCCC3)CC2)C1 (stereo unspecified) | > 100 µM (inactive)
CCCN1CCN(C(=O)C2CCN(c3ncnc4c3nc3n4CCCCC3)CC2)CC1 | > 100 µM (inactive)
O=C(C1CCN(c2ncnc3c2nc2n3CCCCC2)CC1)N1CCN(c2ncccn2)CC1 | > 100 µM (inactive)
Cc1cccc(NC(=O)C2CCCN(c3ncnc4c3nc3n4CCCCC3)C2)c1 (stereo unspecified) | > 100 µM (inactive)
O=C(Nc1ccc(CN2CCCCC2)cc1)C1CCN(c2ncnc3c2nc2n3CCCCC2)CC1 | > 100 µM (inactive)
O=C(NCc1ccc(Cl)c(Cl)c1)C1CCCN(c2ncnc3c2nc2n3CCCC2)C1 (stereo unspecified) | > 100 µM (inactive)
O=C(NCC1CCN(Cc2ccc(Cl)c(Cl)c2)CC1)C1CCCN(c2ncnc3c2nc2n3CCCC2)C1 (stereo unspecified) | > 100 µM (inactive)
O=C(NCC1CCN(Cc2ccccc2Cl)CC1)C1CCCN(c2ncnc3c2nc2n3CCCCC2)C1 (stereo unspecified) | > 100 µM (inactive)
Cc1ccc(NC(=O)C2CCN(c3ncnc4c3nc3n4CCCC3)CC2)cc1F | > 100 µM (inactive)
Cc1cccc(NC(=O)C2CCN(c3ncnc4c3nc3n4CCCCC3)CC2)c1 | > 100 µM (inactive)
Cc1ccc(NC(=O)C2CCN(c3ncnc4c3nc3n4CCCC3)CC2)cc1Br | > 100 µM (inactive)
Cc1ccc(NC(=O)C2CCCN(c3ncnc4c3nc3n4CCCCC3)C2)cc1F (stereo unspecified) | > 100 µM (inactive)
O=C(C1CCN(c2ncnc3c2nc2n3CCCCC2)CC1)N1CCN(c2ccc(F)cc2)CC1 | > 100 µM (inactive)
Cc1cccc(NC(=O)C2CCCN(c3ncnc4c3nc3n4CCCC3)C2)c1 (stereo unspecified) | > 100 µM (inactive)
Cc1cccc(N2CCN(CCCNC(=O)C3CCCN(c4ncnc5c4nc4n5CCCCC4)C3)CC2C)c1 (stereo unspecified) | > 100 µM (inactive)
Cc1cccc(NC(=O)C2CCN(c3ncnc4c3nc3n4CCCC3)CC2)c1 | 69 µM
Cc1ccc(C)c(N2CCN(CCCNC(=O)C3CCCN(c4ncnc5c4nc4n5CCCCC4)C3)CC2)c1 (stereo unspecified) | > 100 µM (inactive)
Cc1cc(Cl)ccc1NC(=O)C1CCN(c2ncnc3c2nc2n3CCCCC2)CC1 | > 100 µM (inactive)
Cc1cc(C)cc(NC(=O)C2CCN(c3ncnc4c3nc3n4CCCC3)CC2)c1 | > 100 µM (inactive)

SMILES | IC50
COc1ccc(NC(=O)C2CCN(c3ncnc4c3nc3n4CCCCC3)CC2)cc1Cl | > 100 µM (inactive)
CC1CCCCN1C(=O)C1CCN(c2ncnc3c2nc2n3CCCCC2)CC1 (stereo unspecified) | > 100 µM (inactive)
O=C(NCC1CCN(Cc2cccc(Cl)c2)CC1)[C@H]1CCCN(c2ncnc3c2nc2n3CCCCC2)C1 | > 100 µM (inactive)
O=C(NCC1CCN(Cc2ccc(Cl)cc2)CC1)C1CCCN(c2ncnc3c2nc2n3CCCCC2)C1 (stereo unspecified) | > 100 µM (inactive)
O=C(NCC1CCN(Cc2ccc(Cl)c(Cl)c2)CC1)C1CCCN(c2ncnc3c2nc2n3CCCCC2)C1 (stereo unspecified) | > 100 µM (inactive)
O=C(NCC1CCN(Cc2cccc(Cl)c2)CC1)[C@H]1CCCN(c2ncnc3c2nc2n3CCCC2)C1 | > 100 µM (inactive)
Cc1ccc(NC(=O)C2CCN(c3ncnc4c3nc3n4CCCCC3)CC2)cc1Br | > 100 µM (inactive)
O=C(C1CCN(c2ncnc3c2nc2n3CCCCC2)CC1)N1CCN(c2ccccc2)CC1 | > 100 µM (inactive)
O=C(Nc1cc(F)ccc1F)C1CCN(c2ncnc3c2nc2n3CCCCC2)CC1 | > 100 µM (inactive)
Cc1ccc(NC(=O)C2CCCN(c3ncnc4c3nc3n4CCCCC3)C2)cc1Br (stereo unspecified) | > 100 µM (inactive)
CCC1CCCCN1CCCNC(=O)C1CCN(c2ncnc3c2nc2n3CCCCC2)CC1 (stereo unspecified) | > 100 µM (inactive)
O=C(NCCCN1CCN(c2ccccc2)CC1)C1CCCN(c2ncnc3c2nc2n3CCCCC2)C1 (stereo unspecified) | > 100 µM (inactive)
O=C(NCC1CCN(Cc2cccc(Cl)c2)CC1)C1CCCN(c2ncnc3c2nc2n3CCCCC2)C1 (stereo unspecified) | > 100 µM (inactive)
O=C(NCc1ccc(Cl)c(Cl)c1)C1CCCN(c2ncnc3c2nc2n3CCCCC2)C1 (stereo unspecified) | > 100 µM (inactive)
Cc1c(Cl)cccc1NC(=O)C1CCN(c2ncnc3c2nc2n3CCCCC2)CC1 | > 100 µM (inactive)
O=C(NCc1cccc(Cl)c1)C1CCCN(c2ncnc3c2nc2n3CCCC2)C1 (stereo unspecified) | > 100 µM (inactive)
Cc1ccccc1CN1CCC(CNC(=O)C2CCCN(c3ncnc4c3nc3n4CCCCC3)C2)CC1 (stereo unspecified) | > 100 µM (inactive)
COc1ccc(Cl)cc1NC(=O)C1CCN(c2ncnc3c2nc2n3CCCCC2)CC1 | > 100 µM (inactive)
O=C(C1CCN(c2ncnc3c2nc2n3CCCCC2)CC1)N1CCN(c2ccccn2)CC1 | > 100 µM (inactive)
O=C(NCc1ccc(Cl)c(Cl)c1)C1CCN(c2ncnc3c2nc2n3CCCC2)CC1 | > 100 µM (inactive)
O=C(NCC1CCN(Cc2ccccc2F)CC1)C1CCCN(c2ncnc3c2nc2n3CCCCC2)C1 (stereo unspecified) | > 100 µM (inactive)
Cc1cc(C)cc(NC(=O)C2CCCN(c3ncnc4c3nc3n4CCCC3)C2)c1 (stereo unspecified) | > 100 µM (inactive)
Cc1cc(C)cc(NC(=O)C2CCN(c3ncnc4c3nc3n4CCCCC3)CC2)c1 | > 100 µM (inactive)
Cc1ccc(NC(=O)C2CCN(c3ncnc4c3nc3n4CCCCC3)CC2)cc1Cl | > 100 µM (inactive)
